Experimental data from ChEMBL document CHEMBL4765247, “Novel mouse GABA uptake inhibitors with enhanced inhibitory activity toward mGAT3/4 and their effect on pain threshold in mice” (Eur J Med Chem, 2020).

Legend:
[1] = target: T1, GABA transporter 3 (Mus musculus, UniProt P31649); test: Inhibition of mouse GTA 3 receptor
T1 sequence (P31649 whole entry): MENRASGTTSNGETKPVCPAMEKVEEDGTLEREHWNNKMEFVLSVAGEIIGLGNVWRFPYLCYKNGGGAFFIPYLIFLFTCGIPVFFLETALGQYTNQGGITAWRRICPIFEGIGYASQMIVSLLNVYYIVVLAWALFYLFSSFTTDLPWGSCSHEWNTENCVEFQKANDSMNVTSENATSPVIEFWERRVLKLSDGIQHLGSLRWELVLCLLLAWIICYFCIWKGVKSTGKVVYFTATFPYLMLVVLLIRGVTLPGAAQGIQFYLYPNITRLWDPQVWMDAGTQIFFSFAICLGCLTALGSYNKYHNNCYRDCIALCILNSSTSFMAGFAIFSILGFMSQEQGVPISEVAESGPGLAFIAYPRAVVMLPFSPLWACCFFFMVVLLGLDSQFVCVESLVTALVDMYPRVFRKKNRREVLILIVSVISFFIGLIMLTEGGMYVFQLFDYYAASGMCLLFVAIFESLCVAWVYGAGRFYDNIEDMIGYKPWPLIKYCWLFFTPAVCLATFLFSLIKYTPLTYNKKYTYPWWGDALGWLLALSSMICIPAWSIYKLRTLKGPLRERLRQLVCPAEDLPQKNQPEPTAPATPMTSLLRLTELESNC

[2] = target: T2, Sodium- and chloride-dependent GABA transporter 1 (Mus musculus, UniProt P31648); test: Inhibition of mouse GTA 1 receptor
[3] = target: T3, GABA transporter 4 (Mus musculus, UniProt P31650); test: Inhibition of mouse GTA4 receptor
T3 sequence (P31650 whole entry): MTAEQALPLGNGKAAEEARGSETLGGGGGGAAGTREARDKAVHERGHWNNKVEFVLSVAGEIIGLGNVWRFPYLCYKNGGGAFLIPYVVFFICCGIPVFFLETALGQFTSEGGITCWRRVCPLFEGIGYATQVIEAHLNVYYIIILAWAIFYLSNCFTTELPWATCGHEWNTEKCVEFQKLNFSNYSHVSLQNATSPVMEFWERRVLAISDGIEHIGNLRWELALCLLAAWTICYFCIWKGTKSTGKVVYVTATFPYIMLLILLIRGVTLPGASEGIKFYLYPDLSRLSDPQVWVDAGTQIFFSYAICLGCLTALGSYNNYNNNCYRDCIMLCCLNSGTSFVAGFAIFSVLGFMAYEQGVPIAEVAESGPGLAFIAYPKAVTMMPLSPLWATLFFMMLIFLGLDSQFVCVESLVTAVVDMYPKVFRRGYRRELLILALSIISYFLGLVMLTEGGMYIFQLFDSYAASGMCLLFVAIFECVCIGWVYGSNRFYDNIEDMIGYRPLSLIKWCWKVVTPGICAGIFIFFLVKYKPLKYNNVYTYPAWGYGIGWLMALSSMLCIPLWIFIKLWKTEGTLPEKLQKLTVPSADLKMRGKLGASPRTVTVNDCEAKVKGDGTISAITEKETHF

[4] = target: Sodium- and chloride-dependent GABA transporter 1 (Mus musculus) (UniProt P31648); test: Displacement of [3H]NO711 from mouse GAT1 expressed in HEK293 cells at 100 uM measured after 40 mins of incubation by LC-ESI-MS-MS method; format: cell-based; details: in the assay text read “NO711” for “[3H]NO711”
Outline: (§1)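 Competitive MS Binding Assay for mGAT1 using NO-711 as a nonlabeled marker, quantified by LC–ESI–MS–MS. Compounds were screened at 100 µM. […] Otherwise, the percentage of remaining binding at 100 µM is given.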

[5] = Lipophilicity, logP of the compound by UPLC-MS method; format: physicochemical; details: octanol/water
Outline: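 LogP measured by UPLC on a BEH C18 column (2.1 × 100 mm, 1.7 µm, with C18 pre-column) coupled to an ESI tandem quadrupole MS. The method was calibrated with reference compounds of established logP values.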

[6] = target: T2, Sodium- and chloride-dependent GABA transporter 1; test: Inhibition of mouse GAT1 expressed in HEK293 cell line assessed as inhibition of [3H]GABA uptake measured after 35 mins by liquid scintillation method; format: cell-based
Outline: (§2)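 Otherwise, the remaining uptake at 100 µM is reported as a percentage. Values without SEM come from a single triplicate experiment.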

[7] = target: T3, GABA transporter 4; test: Inhibition of mouse GAT4 expressed in HEK293 cell line assessed as inhibition of [3H]GABA uptake measured after 35 mins by liquid scintillation method; format: cell-based; outline: as §2
[8] = target: T2, Sodium- and chloride-dependent GABA transporter 1; test: Displacement of [3H]NO711 from mouse GAT1 expressed in HEK293 cells measured after 40 mins of incubation by LC-ESI-MS-MS method; format: cell-based; details: in the assay text read “unlabelled NO711” for “[3H]NO711”; outline: as §1
[9] = target: Sodium- and chloride-dependent GABA transporter 1 (Mus musculus) (UniProt P31648); test: Inhibition of mouse GAT1 expressed in HEK293 cell line assessed as inhibition of [3H]GABA uptake at 100 uM measured after 35 mins by liquid scintillation method; values are per cent of control

Compound	residual activity [4] [%]	logP ([5]; read-out: logP)	IC50 [6] [µM]	IC50 [7] [µM]	other results
COc1ccc(C(OCCN2CCC[C@@H](C(=O)O)C2)(c2ccc(OC)cc2)c2ccc(OC)cc2C)cc1					IC50 [1]: 14.1 µM; IC50 [2]: 64.6 µM; IC50 [3]: 1.66 µM
CC(=O)NCCC(C(=O)NCc1ccccc1Cl)N(C)CCC=C(c1sccc1C)c1sccc1C (stereo unspecified)	68	6.46	8.71	6.17	
Cc1ccsc1C(=CCCN(C)C(CC(C)O)C(=O)NCc1ccccc1Cl)c1sccc1C (racemic; form 2) [listing 1 of 2 here]					logP [5]: 5.67; pIC50 ([7]; hek293): 5.02
Cc1ccsc1C(=CCCN(C)C(CCO)C(=O)NCc1ccc(Cl)cc1)c1sccc1C (stereo unspecified)	81	6.38	9.33	7.41	
Cc1ccsc1C(=CCCN(C)[C@@H]1CCc2onc(O)c2C1)c1sccc1C					IC50 [1]: > 302 µM; IC50 [2]: 7.08 µM; IC50 [3]: > 302 µM
Cc1ccc(CNC(=O)C(CC(C)O)N(C)CCC=C(c2sccc2C)c2sccc2C)cc1 (stereo in doubt) [listing 1 of 2 here]		6.15	25.1	7.08	
Cc1ccsc1C(=CCCN(C)C(CC(C)O)C(=O)NCc1ccc(Cl)cc1)c1sccc1C (stereo in doubt) [listing 1 of 2 here]		5.99		28.8	
Cc1ccsc1C(=CCCN(C)C(CC(C)O)C(=O)NCc1ccc(F)cc1)c1sccc1C (racemic; form 2) [listing 1 of 2 here]	70				
Cc1ccsc1C(=CCCN(C)C(CCN)C(=O)NCc1ccccc1)c1sccc1C (stereo unspecified)		5.5	11.5	6.61	Ki [8]: 24.5 µM
Cc1ccsc1C(=CCCN(C)[C@@H](CO)C(=O)NCc1ccc(Cl)cc1)c1sccc1C					Ki [8]: 87.1 µM
Cc1ccsc1C(=CCCN(C)C(CC(C)O)C(=O)NCc1ccc(F)cc1)c1sccc1C (racemic; form 2) [listing 2 of 2 here]			85.1	29.5	
Cc1ccsc1C(=CCCN(C)C(CC(C)O)C(=O)NCc1ccc(F)cc1)c1sccc1C (racemic; form 1) [listing 1 of 2 here]		5.51	66.1	17.8	
NCC(O)C(=O)O (stereo unspecified)			2510	5.01	
Cc1ccsc1C(=CCCN(C)C(CC(C)O)C(=O)NCc1ccc(F)cc1)c1sccc1C (racemic; form 1) [listing 2 of 2 here]	78				
Cc1ccsc1C(=CCCN(C)[C@H](CO)C(=O)NCc1ccc(Cl)cc1)c1sccc1C			20.4		Ki [8]: 18.6 µM
NCCC(=O)O [BETA-ALANINE]					IC50 [1]: 66.1 µM; IC50 [2]: 2950 µM; IC50 [3]: 110 µM
Cc1ccsc1C(=CCCN(C)C(CO)C(=O)NCc1ccc(C(F)(F)F)cc1)c1sccc1C (stereo unspecified)	92		13.5	17	
Cc1ccsc1C(=CCCN(C)C(CCO)C(=O)NCc1ccccc1)c1sccc1C (stereo unspecified)	60	5.71	15.8	10.2	
Cc1ccsc1C(=CCCN(C)C(CC(C)O)C(=O)NCc1ccc(Cl)cc1)c1sccc1C (mixture of isomers) [listing 1 of 2 here]	91				
Cc1ccsc1C(=CCCN(C)C(CCN)C(=O)NCc1ccccc1Cl)c1sccc1C (stereo unspecified)		6.11	7.59	5.62	Ki [8]: 11.7 µM
Cc1ccsc1C(=CCCN(C)C(CC(C)O)C(=O)NCc1ccccc1)c1sccc1C (racemic; form 2) [listing 1 of 2 here]	59				
Cc1ccc(CNC(=O)C(CC(C)O)N(C)CCC=C(c2sccc2C)c2sccc2C)cc1 (stereo in doubt) [listing 2 of 2 here]	72				
O=C(O)C1=CCCN(CCO/N=C/c2ccccc2-c2ccc(Cl)cc2Cl)C1				85.1	

Compound	residual activity [4] [%]	logP ([5]; read-out: logP)	IC50 [6] [µM]	IC50 [7] [µM]	other results
Cc1ccsc1C(=CCCN(C)C(CC(C)O)C(=O)NCc1ccccc1)c1sccc1C (racemic; form 1) [listing 1 of 2 here]	82				
Cc1ccsc1C(=CCCN(C)C(CC(C)O)C(=O)NCc1ccc(Cl)cc1)c1sccc1C (stereo in doubt) [listing 2 of 2 here]	90				residual activity [9]: 63%
Cc1ccsc1C(=CCCN(C)C(CCN)C(=O)NCc1ccc(F)cc1)c1sccc1C (stereo unspecified)		6.45	11.7	7.59	Ki [8]: 21.9 µM
Cc1ccsc1C(=CCCN(C)C(CC(C)O)C(=O)NCc1ccccc1Cl)c1sccc1C (racemic; form 2) [listing 2 of 2 here]	88				residual activity [9]: 47%
Cc1ccsc1C(=CCCN(C)[C@H](CCO)C(=O)NCc1ccccc1Cl)c1sccc1C			13.8		Ki [8]: 25.7 µM
Cc1ccsc1C(=CCCN(C)C1CCc2onc(O)c2C1)c1sccc1C (stereo unspecified)			7.08	> 302	
Cc1ccc(CNC(=O)C(CC(C)O)N(C)CCC=C(c2sccc2C)c2sccc2C)cc1 (racemic) [listing 1 of 2 here]			12.3	5.5	
Cc1ccsc1C(=CCCN(C)C(CC(C)O)C(=O)NCc1ccccc1)c1sccc1C (racemic; form 2) [listing 2 of 2 here]			23.4	18.6	logP [5]: 6.22
CN(CCC=C(c1ccccc1)c1ccccc1)C(CCN)C(=O)NCc1ccccc1Cl (stereo unspecified)					IC50 [1]: 10 µM
Cc1ccsc1C(=CCCN(C)C(CCO)C(=O)NC(C)c1ccccc1)c1sccc1C (stereo unspecified)	68	6.1	30.2	13.8	
Cc1ccsc1C(=CCCN(C)C(CC(C)O)C(=O)NCc1ccccc1Cl)c1sccc1C (racemic; form 1) [listing 1 of 2 here]		5.95		9.55	
Cc1ccsc1C(=CCCN(C)C(CC(C)O)C(=O)NCc1ccccc1Cl)c1sccc1C (racemic; form 1) [listing 2 of 2 here]	85				residual activity [9]: 51%
Cc1ccc(CNC(=O)C(CCO)N(C)CCC=C(c2sccc2C)c2sccc2C)cc1 (stereo unspecified)	58	6.2	12.9	7.08	
Cc1ccsc1C(=CCCN(C)C(CCO)C(=O)NCc1ccc(F)cc1F)c1sccc1C (stereo unspecified)	71	6.37	12.3	8.71	
Cc1ccsc1C(=CCCN(C)C(CCO)C(=O)NCc1ccc(F)cc1)c1sccc1C (stereo unspecified)	70	5.87	15.5	11	
Cc1ccsc1C(=CCCN(C)C(CC(C)O)C(=O)NCc1ccccc1)c1sccc1C (racemic; form 1) [listing 2 of 2 here]		5.64	13.2	3.89	
Cc1ccc(CNC(=O)C(CC(C)O)N(C)CCC=C(c2sccc2C)c2sccc2C)cc1 (racemic) [listing 2 of 2 here]	79				
Cc1ccc(CNC(=O)C(CCN)N(C)CCC=C(c2sccc2C)c2sccc2C)cc1 (stereo unspecified)		6.61	11.5	6.92	Ki [8]: 18.2 µM
Cc1ccsc1C(=CCCN(C)C(CCN)C(=O)NCc1ccc(Cl)cc1)c1sccc1C (stereo unspecified)		5.85	9.33	8.13	Ki [8]: 20 µM
Cc1ccsc1C(=CCCN(C)C(CO)C(=O)NCc1ccccc1)c1sccc1C (stereo unspecified)	46	6.26	35.5	20.9	
Cc1ccsc1C(=CCCN(C)[C@H]1CCc2onc(O)c2C1)c1sccc1C					IC50 [1]: > 302 µM; IC50 [2]: 7.08 µM; IC50 [3]: > 302 µM
Cc1ccsc1C(=CCCN(C)C(CC(C)O)C(=O)NCc1ccc(Cl)cc1)c1sccc1C (mixture of isomers) [listing 2 of 2 here]			57.5	13.2	logP [5]: 6.77
